Measured values collected from several papers.
Each line is one published result; the experiments were not run side by side.
Target: Serine/threonine-protein kinase PAK 6 (PAK6, Homo sapiens, UniProt Q9NQU5)

| Structure (SMILES) | observed | method | tested at | remaining binding [%] |
| --- | --- | --- | --- | --- |
| CN(C)c1ncc(F)c(-c2cnn3ncccc23)n1 | binding | – | 1 µM | 100 |
| O=C(c1ccc(Nc2ncc(Cl)c(-c3cc4ccccc4s3)n2)cc1)N1CCC(N2CCCC2)CC1 | binding | competition with immobilised ligand | 1 µM | 62 |
| C[C@H](c1ccnc(Nc2nc3ccc(-c4cc(N(C)C)ncn4)cc3[nH]2)c1)N1CCN(C(=O)CC(F)(F)F)CC1 | cell-free assay | competition with immobilised ligand | 0.1 µM | 100 |
| O=C(NCC1CCOCC1)c1n[nH]cc1NC(=O)c1c(F)cccc1F | binding | competition with immobilised ligand | 1 µM | 86 |
| C[C@H]1CCN(c2nccc(-c3cnn4ncccc34)n2)C1 | binding | – | 1 µM | 80 |
| CO[C@@H](C)c1c(Nc2ccc([C@@H](N(C)C(=O)C3CCS(=O)(=O)CC3)C(F)(F)F)cc2)cnc2cc(Cl)nn12 | cell-free assay | competition with immobilised ligand | 1 µM | 100 |
| N[C@@H]1CCN(c2nccc(-c3cnn4ncccc34)n2)C1 | binding | – | 1 µM | 100 |
| CNC(=O)[C@@H]1CC[C@@H](n2c(-c3ccc4cnccc4c3)nc3ccc(C(=O)NCc4cccc(C(N)=O)c4)cc32)C1 | binding | competition with immobilised ligand | 1 µM | 100 |
| CN(C)c1nccc(-c2cnc3ncccn23)n1 | binding | – | 1 µM | 98 |
| O=C(NC[C@@H]1[C@H]2CN(C(=O)OCc3cc(C(F)(F)F)cc(C(F)(F)F)c3)C[C@@H]12)c1ccc2[nH]nnc2c1 | cell-free assay | competition with immobilised ligand | 1 µM | 93 |
| CCN1CCN(Cc2ccc(C(=O)Nc3ccc(C)c(Oc4ccc5c(c4)CC(=O)N5)c3)cc2C(F)(F)F)CC1 | binding | competition with immobilised ligand | 1 µM | 100 |
| O=C(c1ccc(Nc2ncc(Cl)c(-c3ccc(Cl)s3)n2)cc1)N1CCC(N2CCCC2)CC1 | binding | competition with immobilised ligand | 1 µM | 52 |
| CCCCN(CCCC)C(=O)CN1C[C@@H](c2cc(OC)c3c(c2)OCO3)[C@H](C(=O)O)[C@H]1CC(C)(C)CCC | cell-free assay | competition with immobilised ligand | 1 µM | 100 |
| FC(F)(F)Oc1cccc(-c2cnc3ccc(-c4ccncc4)nn23)c1 | cell-free assay | competition with immobilised ligand | 5 µM | 53 |
| c1cnn2ncc(-c3ccnc(N4CCC45COC5)n3)c2c1 | binding | – | 1 µM | 81 |
| O=C(NCCCN1CCOCC1)c1ccc(Nc2nccc(-c3cc4ccccc4s3)n2)cc1 | binding | competition with immobilised ligand | 1 µM | 90 |
| Cc1noc([C@H]2C[C@@H](c3ccc(C(F)(F)F)cc3)CN(C(=O)N3CCS(=O)(=O)C3)C2)n1 | cell-free assay | competition with immobilised ligand | 1 µM | 100 |
| COc1cnc(Nc2cccc(S(N)(=O)=O)c2)nc1N1CCN(c2ccccc2)C(=O)C1 | binding | competition with immobilised ligand | 1 µM | 100 |
| CC1=C(C#N)[C@@H](c2ccc3[nH]nc(C)c3c2)C(C#N)=C(c2ccc(Cl)cc2)N1 | cell-free assay | competition with immobilised ligand | 1 µM | 100 |
| CN(CCCC(F)(F)F)c1nccc(-c2cnn3ncccc23)n1 | binding | – | 1 µM | 100 |
